ChEMBL document CHEMBL3352530, “Nitrogen-containing dihydro-β-agarofuran derivatives from Tripterygium wilfordii” (J Nat Prod, 2014)

Key:
[1] = system: PBMC; assay: Immunosuppressive activity in anti-CD3/anti-CD28-induced human PBMC after 96 hrs by flow cytometry; type: functional, cell-based
Outline: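 Healthy-donor PBMCs isolated by Lymphoprep density-gradient centrifugation, held in complete medium at 10⁶ cells/mL. Stimulated with plate-bound anti-CD3 (2 μg/mL) plus soluble anti-CD28 (1 μg/mL) monoclonal antibodies. Incubated 96 h with varying compound concentrations in DMSO (less than 0.025%) or vehicle alone. Proliferation measured by flow cytometry.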

[2] = system: PBMC; assay: Cytotoxicity against human PBMC after 96 hrs by flow cytometry; type: cell-based
Outline: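 PBMCs isolated from healthy donors by Lymphoprep density-gradient centrifugation and resuspended in complete medium. Cells at 10⁶ cells/mL incubated without stimulation for 96 h with different concentrations of compound or vehicle alone. Cell survival read by flow cytometry.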

Row | Structure (SMILES) | IC50 [1] [µM] | IC50 [2] [µM]
1 | CC(=O)OC[C@]12[C@H](OC(C)=O)[C@H](OC(C)=O)[C@@H]3[C@@H](O)[C@@]14O[C@@]3(C)COC(=O)c1cccnc1[C@@H](C)[C@H](C)C(=O)O[C@@H]([C@H](OC(=O)c1ccccc1)[C@@H]2OC(C)=O)[C@]4(C)O | 32.9 | 56.3
2 | CC(=O)O[C@@H]1[C@@H]2[C@@H](OC(C)=O)[C@@]34O[C@@]2(C)COC(=O)c2cccnc2CC[C@](C)(OC(=O)c2ccoc2)C(=O)O[C@@H]([C@H](O)[C@H](O)[C@@]3(CO)[C@@H]1O)[C@]4(C)O | 8.67 | > 100
3 | CC(=O)OC[C@]12[C@H](OC(C)=O)[C@H](OC(C)=O)[C@@H]3[C@@H](OC(C)=O)[C@@]14O[C@@]3(C)COC(=O)c1cccnc1CC[C@](C)(OC(=O)c1ccoc1)C(=O)O[C@@H]([C@H](OC(=O)c1ccoc1)[C@@H]2OC(C)=O)[C@]4(C)O | 4.95 | 26.4
4 | CC1(C)O[C@]23[C@H](OC(=O)c4cccnc4)[C@H]1C[C@@H](OC(=O)/C=C\c1ccccc1)[C@]2(CO)[C@@H](OC(=O)c1ccccc1)CC[C@]3(C)O | 24.7 | 57.6
5 | CC(=O)OC[C@]12[C@H](OC(C)=O)[C@H](OC(C)=O)[C@@H]3[C@@H](OC(C)=O)[C@@]14O[C@@]3(C)COC(=O)c1cccnc1CCC(C)(O)C(=O)O[C@@H]([C@H](OC(C)=O)[C@@H]2OC(C)=O)[C@]4(C)O (some centres not stated) [ALATUSININE] | 45.9 | 75.7
6 | COc1c(C)c2c(c(O)c1C/C=C(\C)CCC(=O)O)C(=O)OC2 [MYCOPHENOLIC ACID] | 0.18 | > 100
